Experimental data published in ChEMBL document CHEMBL1909539, “Reappraising the structures and distribution of metabolites from black aspergilli containing uncommon 2-benzyl-4H-pyran-4-one and 2-benzylpyridin-4(1H)-one systems” (J Nat Prod, 2011).
Active and inactive are the calls of the source. The calls are words filed in the database; no cut-off is given here.

How the values were obtained:
Format in all cases: functional, organism-based
[1] = tested on: Acinetobacter baumannii; assay: Antibacterial activity against Acinetobacter baumannii ATCC 19606 at 100 ug/ml after 24 hrs; conditions: ATCC 19606 = CIP 70.34 = JCM 6841
How it was run: (§1)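 Broth growth assay in 96-well plates with test compounds added from DMSO stocks (final DMSO 1%). OD600 was read after brief orbital shaking, then again after 24 h incubation at 37 °C in a humidified incubator. Activity was taken as the change in OD600 between the two readings.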

[2] = tested on: Acinetobacter baumannii; assay: Antibacterial activity against Acinetobacter baumannii ATCC BAA-1605 at 100 ug/ml after 24 hrs; how it was run: as §1
[3] = tested on: Burkholderia cepacia; assay: Antibacterial activity against Burkholderia cepacia ATCC 25608 at 100 ug/ml after 24 hrs; how it was run: as §1
[4] = tested on: Enterobacter cloacae; assay: Antibacterial activity against Enterobacter cloacae ATCC 13047 at 100 ug/ml after 24 hrs; how it was run: as §1
[5] = tested on: Escherichia coli; assay: Antibacterial activity against Escherichia coli ATCC 10798 at 100 ug/ml after 24 hrs; how it was run: as §1
[6] = tested on: Escherichia coli; assay: Antibacterial activity against Escherichia coli ATCC 11775 at 100 ug/ml after 24 hrs; how it was run: as §1
[7] = tested on: Pseudomonas aeruginosa; assay: Antibacterial activity against Pseudomonas aeruginosa ATCC 10145 at 100 ug/ml after 24 hrs; how it was run: as §1
[8] = tested on: Klebsiella pneumoniae; assay: Antibacterial activity against Klebsiella pneumoniae ATCC 33495 at 100 ug/ml after 24 hrs; how it was run: as §1
[9] = tested on: Klebsiella pneumoniae; assay: Antibacterial activity against Klebsiella pneumoniae ATCC 51503 at 100 ug/ml after 24 hrs; how it was run: as §1
[10] = tested on: Staphylococcus epidermidis; assay: Antibacterial activity against Staphylococcus epidermidis ATCC 12228 at 100 ug/ml after 24 hrs; how it was run: as §1
[11] = tested on: Staphylococcus aureus; assay: Antibacterial activity against Staphylococcus aureus ATCC 25293 at 100 ug/ml after 24 hrs; how it was run: as §1
[12] = tested on: Staphylococcus aureus; assay: Antibacterial activity against Staphylococcus aureus ATCC 700787 at 100 ug/ml after 24 hrs; how it was run: as §1
[13] = tested on: Candida albicans; assay: Potentiation of antifungal activity of imidazole against Candida albicans ATCC 38245 by broth microdilution assay
[14] = tested on: Candida albicans; assay: Antifungal activity against Candida albicans ATCC 38245 at 100 ug/ml after 48 hrs
How it was run: (§2)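 Yeasts and Aspergillus cultures were dispensed into 96-well plates and compound in DMSO was added (1% DMSO final). Plates were shaken orbitally and OD600 was read at start. After 48 h at 37 °C, humidified, OD600 was read again, and activity was calculated as the change in optical density.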

[15] = tested on: Nakaseomyces glabratus; assay: Antifungal activity against Candida glabrata NRRL Y-65 at 100 ug/ml after 48 hrs; how it was run: as §2
[16] = tested on: Candida parapsilosis; assay: Antifungal activity against Candida parapsilosis ATCC 12969 at 100 ug/ml after 48 hrs; how it was run: as §2
[17] = tested on: Candida tropicalis; assay: Antifungal activity against Candida tropicalis ATCC 12968 at 100 ug/ml after 48 hrs; how it was run: as §2
[18] = tested on: Aspergillus fumigatus; assay: Antifungal activity against Aspergillus fumigatus NRRL A1100 at 100 ug/ml after 48 hrs; how it was run: as §2
[19] = tested on: Aspergillus flavus; assay: Antifungal activity against Aspergillus flavus NRRL A1120 at 100 ug/ml after 48 hrs; how it was run: as §2
[20] = tested on: Aspergillus flavus; assay: Antifungal activity against Aspergillus flavus NRRL A1120 at 10 ug/ml after 48 hrs; how it was run: as §2
[21] = tested on: Aspergillus fumigatus; assay: Antifungal activity against Aspergillus fumigatus NRRL A1100 at 10 ug/ml after 48 hrs; how it was run: as §2
[22] = tested on: Pichia kudriavzevii; assay: Antifungal activity against Candida krusei ATCC 27803 at 100 ug/ml after 48 hrs; how it was run: as §2
[23] = tested on: Pichia kudriavzevii; assay: Antifungal activity against Candida krusei ATCC 27803 at 10 ug/ml after 48 hrs; how it was run: as §2

**Q.** `C[C@@H](CC(=O)NC(=O)c1cn(-c2ccccc2)c(Cc2ccccc2)cc1=O)C(=O)O` was tested. Which inhibition [1] did it give?
**A.** Its inhibition is “inactive”.

**Q.** What about the inhibition [2] of the same compound?
**A.** The inhibition was “inactive”.

**Q.** What about the inhibition [3] of the same compound?
**A.** Its inhibition is “inactive”.

**Q.** What about the inhibition [4] of the same compound?
**A.** The inhibition was “inactive”.

**Q.** What about the inhibition [5] of the same compound?
**A.** Its inhibition is “inactive”.

**Q.** What about the inhibition [6] of the same compound?
**A.** The inhibition was “inactive”.

**Q.** And the inhibition [7]?
**A.** Its inhibition is “inactive”.

**Q.** What about the inhibition [8] of the same compound?
**A.** The inhibition was “inactive”.

**Q.** What about the inhibition [9] of the same compound?
**A.** Its inhibition is “inactive”.

**Q.** What about the inhibition [10] of the same compound?
**A.** Its inhibition is “inactive”.

**Q.** What about the inhibition [11] of the same compound?
**A.** Its inhibition is “inactive”.

**Q.** What about the inhibition [12] of the same compound?
**A.** Its inhibition is “inactive”.

**Q.** For `COC(=O)[C@@H](C)CC(=O)NC(=O)c1coc(Cc2ccccc2)cc1=O`, which Activity [13] is on record?
**A.** The Activity was “inactive”.

**Q.** What does the source list for `NC(=O)c1cn(-c2ccc(F)cc2)c(Cc2ccccc2)cc1=O`?
**A.** inhibition [1]: inactive; inhibition [2]: inactive; inhibition [3]: inactive; inhibition [4]: inactive; inhibition [5]: inactive; inhibition [6]: inactive; inhibition [7]: inactive; inhibition [8]: inactive; inhibition [9]: inactive; inhibition [10]: inactive; inhibition [11]: inactive; inhibition [12]: inactive

**Q.** `C[C@@H](CC(=O)NC(=O)c1coc(Cc2ccccc2)cc1=O)C(=O)O` was tested. Which inhibition [1] did it give?
**A.** Its inhibition is “inactive”.

**Q.** And the inhibition [2]?
**A.** Its inhibition is “inactive”.

**Q.** What about the inhibition [3] of the same compound?
**A.** The inhibition was “inactive”.

**Q.** And the inhibition [4]?
**A.** Its inhibition is “inactive”.

**Q.** And the inhibition [5]?
**A.** Its inhibition is “inactive”.

**Q.** And the inhibition [6]?
**A.** Its inhibition is “inactive”.

**Q.** What about the inhibition [7] of the same compound?
**A.** Its inhibition is “inactive”.

**Q.** What about the inhibition [8] of the same compound?
**A.** The inhibition was “inactive”.

**Q.** What about the inhibition [9] of the same compound?
**A.** Its inhibition is “inactive”.

**Q.** What about the inhibition [10] of the same compound?
**A.** Its inhibition is “inactive”.

**Q.** And the inhibition [11]?
**A.** The inhibition was “inactive”.

**Q.** And the inhibition [12]?
**A.** The inhibition was “inactive”.

**Q.** And the Activity [13]?
**A.** Its Activity is “inactive”.

**Q.** What does the source list for `NC(=O)c1coc(Cc2ccccc2)cc1=O`?
**A.** inhibition [1]: inactive; inhibition [2]: inactive; inhibition [3]: inactive; inhibition [4]: inactive; inhibition [5]: inactive; inhibition [6]: inactive; inhibition [7]: inactive; inhibition [8]: inactive; inhibition [9]: inactive; inhibition [10]: inactive; inhibition [11]: inactive; inhibition [12]: inactive; Activity [13]: inactive

**Q.** With `CCOC(=O)c1coc(-c2ccccc2)cc1=O` as the compound, how does the inhibition [14] read?
**A.** Its inhibition is “Active”.

**Q.** What about the inhibition [15] of the same compound?
**A.** Its inhibition is “Active”.

**Q.** And the inhibition [16]?
**A.** Its inhibition is “Active”.

**Q.** What about the inhibition [17] of the same compound?
**A.** The inhibition was “Active”.

**Q.** What about the inhibition [18] of the same compound?
**A.** The inhibition was “Active”.

**Q.** And the inhibition [19]?
**A.** The inhibition was “Active”.

**Q.** And the inhibition [20]?
**A.** The inhibition was “Active”.

**Q.** And the inhibition [21]?
**A.** Its inhibition is “Active”.

**Q.** What about the inhibition [22] of the same compound?
**A.** Its inhibition is “Active”.

**Q.** What about the inhibition [23] of the same compound?
**A.** The inhibition was “Active”.

**Q.** For `COC(=O)c1coc(Cc2ccccc2)cc1=O`, which inhibition [14] is on record?
**A.** The inhibition was “Active”.

**Q.** What about the inhibition [15] of the same compound?
**A.** The inhibition was “Active”.

**Q.** What about the inhibition [16] of the same compound?
**A.** The inhibition was “Active”.

**Q.** And the inhibition [1]?
**A.** Its inhibition is “inactive”.

**Q.** What about the inhibition [2] of the same compound?
**A.** Its inhibition is “inactive”.

**Q.** What about the inhibition [3] of the same compound?
**A.** Its inhibition is “inactive”.

**Q.** What about the inhibition [4] of the same compound?
**A.** Its inhibition is “inactive”.

**Q.** What about the inhibition [5] of the same compound?
**A.** The inhibition was “inactive”.

**Q.** What about the inhibition [6] of the same compound?
**A.** Its inhibition is “inactive”.

**Q.** And the inhibition [7]?
**A.** Its inhibition is “inactive”.

**Q.** What about the inhibition [8] of the same compound?
**A.** The inhibition was “inactive”.

**Q.** What about the inhibition [9] of the same compound?
**A.** Its inhibition is “inactive”.

**Q.** What about the inhibition [10] of the same compound?
**A.** Its inhibition is “inactive”.

**Q.** What about the inhibition [11] of the same compound?
**A.** The inhibition was “inactive”.

**Q.** And the inhibition [12]?
**A.** Its inhibition is “inactive”.

**Q.** And the Activity [13]?
**A.** Its Activity is “inactive”.

**Q.** And the inhibition [17]?
**A.** The inhibition was “Active”.

**Q.** What about the inhibition [18] of the same compound?
**A.** Its inhibition is “Active”.

**Q.** What about the inhibition [19] of the same compound?
**A.** Its inhibition is “Active”.

**Q.** And the inhibition [20]?
**A.** Its inhibition is “Active”.

**Q.** What about the inhibition [22] of the same compound?
**A.** Its inhibition is “Active”.
